# Bioassay records (PubChem)
# Most compounds without a hit are left out; they make up all but 1.5% or so of the library.
# TNF necrop inh: inhibitors of TNF-alpha triggered necroptosis, primary screen, cell-based, Jurkat FADD-/-, single concentration; 220,000 tested, 0.068% active; AID 463075, 2010; Jurkat FADD-/- TNF necroptosis rescue, ATP luminescence, 24 h; 0 = TNF only, 100 = no-TNF cells; activation (protection from cell death), % at 10 µM;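 active = activation, meaning protection from cell death, of at least 50% relative to plate controls; inactive = activation below 50%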;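 also: necroptosis triggered by 40 ng/mL TNF-alpha added together with compound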
# zVAD death inh: inhibitors of zVAD-triggered necroptosis, primary screen, L929 cells. L929 zVAD necroptosis rescue, ATP luminescence, 24 h; with zVAD 60 µM. viability rescue, % at 10 µM. 220,000 tested, 0.38% active;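 active = activation, scaled between plate controls, above about 75%, limit read from the data; inactive = activation under that limit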;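 also: 0% = zVAD with DMSO and 100% = DMSO alone without zVAD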
# TbHK1 inh: Trypanosoma brucei hexokinase 1 inhibitors, primary screen, biochemical, G6PDH-coupled NADH absorbance, MLSCN library. hexokinase 1 [Trypanosoma brucei]. recombinant TbHK1, G6PDH-coupled NADH A340. inhibition, % at 10 µM. 220,000 tested, 0.11% active. AID 1430, 2008;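 active = inhibition of 50% or more in the single-dose primary screen; inactive = inhibition below 50%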
# Dynein cargo inh: inhibitors of GR-EGFP nuclear translocation, primary screen, dynein cargo transport inhibitor project, imaging, high-content, 3617.4 mouse cells | test concentration mostly 20 µM; stimulated with dexamethasone, 1 µM; active compounds read low | z-score, hits read low | 220,000 tested, 0.47% active;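 active = plate z-score of nuclear minus cytoplasmic receptor signal below a set negative limit, without overly bright fluorescence or cell loss, cut at about -3.5 in these data, passing the limit was not always enough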;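 also: z-score of nuclear minus cytoplasmic ring GR-EGFP intensity difference per well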
#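 Also added: dexamethasone, 1.0 µM final. Medium: tet-free, stripped-serum medium. Detection: fixed, Hoechst-stained cells imaged at 10x for EGFP. Read-out: nuclear-to-cytoplasmic GR-EGFP distribution per well. Times: induction 48 h, compound 1 h, agonist 30 min.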
# S1P4 ag: S1P4 receptor agonists, primary screen, cell-based; Sphingosine 1-phosphate receptor 4 (Homo sapiens), O95977; S1P4-expressing cell line, agonist reporter assay; activation, % at 4.98 µM; 220,000 tested, 0.35% active; AID 1509, 2009; in the data active = activation above about 11%;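 also: 0% = DMSO vehicle and 100% = reference agonist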
# Target sequence (O95977 whole entry, looked up): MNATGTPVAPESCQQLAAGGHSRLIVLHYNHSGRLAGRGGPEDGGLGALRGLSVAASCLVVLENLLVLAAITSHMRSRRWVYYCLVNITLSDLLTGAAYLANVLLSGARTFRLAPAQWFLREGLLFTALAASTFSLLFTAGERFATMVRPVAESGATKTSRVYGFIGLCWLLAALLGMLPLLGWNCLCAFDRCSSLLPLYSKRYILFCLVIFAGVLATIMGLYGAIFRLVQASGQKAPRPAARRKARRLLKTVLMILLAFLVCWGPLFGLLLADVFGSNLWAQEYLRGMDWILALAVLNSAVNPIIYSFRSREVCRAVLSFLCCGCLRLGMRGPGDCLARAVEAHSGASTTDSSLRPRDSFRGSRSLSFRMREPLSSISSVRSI
# S1P4 antag: S1P4 receptor antagonists, primary screen, cell-based | Sphingosine 1-phosphate receptor 4 (Homo sapiens), O95977 | S1P4-expressing cells, antagonist mode, reporter read-out | inhibition, % at 4.98 µM | 220,000 tested, 0.26% active | AID 1510, 2009; in the data active = inhibition above about 29%;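 also: 0% = wells stimulated with agonist and 100% = vehicle wells without agonist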
# Dynein confirm: dynein cargo transport inhibitors, GR-EGFP translocation, confirmation, imaging, high-content imaging, GR-EGFP cells | 3617.4 GR-EGFP nuclear translocation imaging, dexamethasone-induced | 1,000 tested, 69% active | AID 463116, 2010 | shares compounds with Dynein cargo inh | calls only at 20 µM;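 active = inhibition of receptor movement into the nucleus at or above a set limit in both runs, with normal cell brightness and cell count; inconclusive = limit reached in only one run, brightness and count normal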;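 also: dexamethasone at 1 µM final in well for 30 min; nuclear minus cytoplasmic GR-EGFP mean intensity difference in channel 2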
# Active calls of the source: *; i = inactive; ? = inconclusive; nt = no result given; + = active, no number.
SMILES,TNF necrop inh,zVAD death inh,TbHK1 inh,Dynein cargo inh,S1P4 ag,S1P4 antag,Dynein confirm
C[C@H]1CC[C@H]2NCCN[C@H]2C1,1.0,0.5,-5.1,1.72,0.1,-5.6,nt
Cc1cc(N2CCCC2)ccc1C=C(C#N)C#N,-0.8,-0.6,9.7,2.31,-3.1,-6.7,nt
CC(=O)c1cc(C#N)c(N2CCN(C)CC2)nc1C,0.2,2.0,-17.5,0.346,-0.9,-6.9,nt
CC(=O)Cc1c[nH]c2ccccc12,1.2,1.9,-6.8,-1.09,0.7,2.2,nt
O=C1NC(=O)N(Cc2ccccc2)C(=O)/C1=C\C=C\c1ccco1,-8.1,0.0,2.3,-4.42*,0.1,-20.4,+
C=CCN1C(=O)/C(=C/c2cc(C)n(-c3cccnc3)c2C)C(=O)NC1=S,-6.6,0.6,26.5,-6.46*,-1.3,4.8,i
O=C1NC(=O)N(c2ccccc2)C(=O)/C1=C/C=C/c1ccco1,-22.1,-0.2,1.2,-2.2,1.9,-1.1,nt
Cc1ccc(N2C(=O)NC(=O)/C(=C\C=C\c3ccco3)C2=O)cc1,-18.1,-0.2,6.5,-5.06*,0.9,7.8,+
CN(C)c1ccc(/C=C/[N+](=O)[O-])cc1,-1.4,0.1,4.5,-0.623,1.2,9.9,nt
Cc1cc(C=C2C(=O)NC(=O)NC2=O)c(C)n1-c1cccnc1,0.1,0.1,-21.5,-0.732,-0.4,-6.2,nt
COCCN1C(=O)NC(=O)/C(=C\c2ccc(Br)cc2)C1=O,0.9,1.5,5.0,-0.247,1.4,17.8,nt
C=C1C(=O)O[C@H]2C[C@@H](C)[C@@H]3C=CC(=O)[C@@]3(C)C[C@H]12,32.7,67.3,-6.0,-3.85*,nt,nt,+
Cc1ccc(N2C(=O)NC(=O)/C(=C\C=C\c3ccco3)C2=O)cc1C,-5.2,0.1,33.1,-5.65*,0.2,-13.1,+
CCN(CC)c1ccc(C=C2C(=O)NC(=S)NC2=O)cc1,-16.4,-1.1,-39.2,-5.12*,0.5,5.3,?
Cc1cccc(N2C(=O)NC(=O)/C(=C\C=C\c3ccco3)C2=O)c1,-26.6,-0.9,-6.5,-4.96*,2.5,-2.6,+
O=C1NC(=O)N(Cc2ccco2)C(=O)/C1=C/C=C/c1ccco1,-17.9,0.8,-0.7,-3.79*,0.4,6.1,?
O=C(O)CCC(=O)NCCC1=c2ccccc2=N/C1=C\c1c(O)n(Cc2ccc(F)cc2)c(=S)[nH]c1=O,3.1,1.5,44.7,-0.107,-0.3,-5.6,nt
C/C(=C\c1ccc(N(C)C)cc1)[N+](=O)[O-],-20.8,-0.5,0.2,-4.52*,3.4,24.0,+
C=CCn1c(O)c(C(CC)=NCC2CCCO2)c(=O)[nH]c1=O (centres undefined),5.1,0.1,-7.9,0.491,-0.4,-5.2,nt
O=c1[nH]c(=S)n(-c2ccc(Cl)cc2)c(O)c1/C=N/N1CCOCC1,-3.6,0.2,-53.4,-0.592,0.4,-3.2,nt
COc1ccc(-n2c(Cc3cccc([N+](=O)[O-])c3)nc3ccccc3c2=O)cc1,1.2,0.2,-5.5,0.652,-2.4,2.7,nt
CCN(CC)c1ccc(/C=N/c2sc3c(c2C#N)C2CCN3CC2)c(O)c1,3.1,58.8,-14.6,-3.73,0.3,1.6,+
O=[N+]([O-])c1ccc(N2CCOCC2)c2ccncc12,-1.8,0.8,-5.9,0.219,1.7,-3.0,nt
Cc1nn(Cc2ccccc2)c(C)c1C=C1C(=O)NC(=S)NC1=O,10.5,0.7,39.5,-4.68*,-1.7,-5.6,i
COc1cccc(C2CC3C(=O)C=CC2N3Cc2ccccc2)c1 (centres undefined),-4.9,-2.0,-3.5,-3.78*,-0.5,-26.1,+
N#CC(C#N)=Cc1ccc(C=C(C#N)C#N)cc1,-26.5,0.2,2.9,-4.3*,1.5,-16.7,?
